Data as given in ChEMBL document CHEMBL4402570, “Discovery and Optimization of Novel Pyrazolopyrimidines as Potent and Orally Bioavailable Allosteric HIV-1 Integrase Inhibitors” (J Med Chem, 2020).

Columns and labels:
[1] = tested on: Human immunodeficiency virus 1; experiment: Antiviral activity against HIV1 NL4-3 infected in human MT2 cells measured after 3 to 4 days by luciferase reporter gene assay; format: functional, organism-based; details: Human immunodeficiency virus 1, NL4-3, MT2
[2] = Cytotoxicity against human MT2 cells measured after 4 days by XTT assay; format: cell-based
Summary of the method: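 MT-2 cell viability measured by XTT after 4 days of compound exposure, run in parallel with the antiviral assay; CC50 from n ≥ 2 determinations.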

[3] = Permeability of the compound in pH 7.4 buffer at 100 uM measured after 4 hrs by sandwich-PAMPA; format: ADME; details: read-out: permeability
Summary of the method: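 Parallel artificial membrane permeability: compound at 100 μM in donor buffer pH 7.4, permeating to acceptor through artificial membrane over 4 h; donor, acceptor and t0 solutions read by UV plate reader; triplicate.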

[4] = Stability of the compound in human liver microsomes assessed as parent compound remaining at 0.5 uM measured after 10 mins in presence of NADPH by LC-MS/MS analysis; format: ADME, Microsome; details: read-out: Stability
Summary of the method: (§1)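 CYP-mediated turnover: 0.5 μM compound with human or rat liver microsomes (1 mg/mL) in 100 mM sodium phosphate pH 7.4, 6.6 mM MgCl2, 37 °C; started with NADPH, DMSO 0.014%. Samples quenched at 0 and 10 min; parent remaining by LC-MS/MS; duplicate.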

[5] = Stability of the compound in rat liver microsomes assessed as parent compound remaining at 0.5 uM measured after 10 mins in presence of NADPH by LC-MS/MS analysis; format: ADME, Microsome; details: read-out: Stability; summary of the method: as §1
[6] = Therapeutic index, ratio of CC50 for human MT2 cells to EC50 for HIV1 NL4-3 infected in human MT2 cells; format: toxicity, cell-based; details: read-out: Ratio CC50/EC50
[7] = tested on: Human immunodeficiency virus 1; experiment: Antiviral activity against HIV1 NL4-3 infected in human MT2 cells measured after 3 to 4 days in presence of human serum albumin by luciferase reporter gene assay; format: functional, organism-based; details: Human immunodeficiency virus 1, NL4-3, MT2
[8] = tested on: Human immunodeficiency virus 1; experiment: Selectivity ratio of EC50 for HIV1 NL4-3 infected in human MT2 cells in presence of human serum albumin to EC50 for HIV1 NL4-3 infected in human MT2 cells in absence of human serum albumin; format: functional
[9] = Cmax in Sprague-Dawley rat at 1 mg/kg, iv infusion for 10 mins or 5 mg/kg, po administered via gavage by LC-MS/MS analysis; format: ADME, organism-based; details: in vivo
Summary of the method: (§2)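 Rats given iv via implanted venous cannula as 10 min infusion, or oral gavage after overnight fast; vehicle 10% dimethylacetamide/90% PEG400 for both routes. Plasma from venous-port blood, treated with CH3CN containing internal standard, analysed by LC-MS/MS; oral plasma levels followed 24 h after 5 mg/kg. Parameters by noncompartmental analysis of concentration-time data.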

[10] = Tmax in Sprague-Dawley rat at 1 mg/kg, iv infusion for 10 mins or 5 mg/kg, po administered via gavage by LC-MS/MS analysis; format: ADME, organism-based; details: in vivo; summary of the method: as §2
[11] = AUC (0 to 24 hrs) in Sprague-Dawley rat at 1 mg/kg, iv infusion for 10 mins or 5 mg/kg, po administered via gavage by LC-MS/MS analysis; format: ADME, organism-based; details: in vivo; summary of the method: as §2
[12] = Half life in Sprague-Dawley rat at 1 mg/kg, iv infusion for 10 mins or 5 mg/kg, po administered via gavage by LC-MS/MS analysis; format: ADME, organism-based; details: in vivo; summary of the method: as §2
[13] = Clearance in Sprague-Dawley rat at 1 mg/kg, iv infusion for 10 mins or 5 mg/kg, po administered via gavage by LC-MS/MS analysis; format: ADME, organism-based; details: in vivo; summary of the method: as §2
[14] = Volume of distribution at steady state in Sprague-Dawley rat at 1 mg/kg, iv infusion for 10 mins or 5 mg/kg, po administered via gavage by LC-MS/MS analysis; format: ADME, organism-based; details: in vivo, read-out: Vdss; summary of the method: as §2
[15] = Oral bioavailability in Sprague-Dawley rat at 5 mg/kg administered via gavage by LC-MS/MS analysis; format: ADME, organism-based; details: in vivo; summary of the method: as §2

## Cc1ccccc1-c1cccc(-c2cc3nc(C)c([C@H](OC(C)(C)C)C(=O)O)c(-c4cc(F)c5c(c4C)CCCO5)n3n2)c1
[1]
  EC50: 6 nM
[2]
  CC50 at 96 h: 28200 nM
[3]
  Papp at 4 h, 100 µM: 47.1 ×10⁻⁶ cm/s
[4]
  remaining at 10 min, 0.5 µM: 95%
[5]
  remaining at 10 min, 0.5 µM: 97%
[6]
  selectivity ratio: 4690
[7]
  EC50: 30 nM
[8]
  Ratio EC50: 5
[9]
  Cmax: 1290 nM
[10]
  Tmax: 3 h
[11]
  AUC(0-t): 6.3 µM·h
[12]
  half-life: 4.1 h
[13]
  clearance: 7.1 mL/min/kg
[14]
  Vd: 0.5 L/kg
[15]
  bioavailability: 32%
